Measured values published in ChEMBL document CHEMBL1909543, “Synthesis and biological evaluation of thio-benzodiazepines as novel small molecule inhibitors of the p53-MDM2 protein-protein interaction” (Eur J Med Chem, 2011).
pIC50, pKi: −log10 of the molar value.

Columns and labels:
[1] = biological target: Tumour suppressor p53/oncoprotein Mdm2 (Homo sapiens, UniProt Q00987); assay: Inhibition of Mdm2-p53 protein interaction preincubated for 1 hr by fluorescence polarization assay
[2] = system: SAOS-2; assay: Antitumor activity against p53 deficient human Saos2 cells after 72 hrs by MTT assay; format: functional, cell-based; conditions: SAOS-2, 72 h
Summary of the method: (§1)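 Cells seeded at 5-6 × 10⁴ per well and cultured 24 h, then exposed to a range of compound concentrations in triplicate wells; vehicle control 0.1% DMSO. After 72 h, MTT (5 mg/mL solution) added, plate shaken 1 min, then incubated 4 h at 37 °C. Formazan dissolved in DMSO and absorbance read at 570 nm. Drug-free wells served as blanks. IC50 = 50% growth inhibition.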

[3] = system: U2OS; assay: Antitumor activity against human U2OS cells expressing wild type p53 after 72 hrs by MTT assay; format: functional, cell-based
Summary of the method: as §1

[4] = system: U2OS; assay: Ratio of nutlin-3a IC50 to compound IC50 for human U2OS cells expressing wild type p53; format: functional

Chain of Tumour suppressor p53/oncoprotein Mdm2 (P04637 whole entry): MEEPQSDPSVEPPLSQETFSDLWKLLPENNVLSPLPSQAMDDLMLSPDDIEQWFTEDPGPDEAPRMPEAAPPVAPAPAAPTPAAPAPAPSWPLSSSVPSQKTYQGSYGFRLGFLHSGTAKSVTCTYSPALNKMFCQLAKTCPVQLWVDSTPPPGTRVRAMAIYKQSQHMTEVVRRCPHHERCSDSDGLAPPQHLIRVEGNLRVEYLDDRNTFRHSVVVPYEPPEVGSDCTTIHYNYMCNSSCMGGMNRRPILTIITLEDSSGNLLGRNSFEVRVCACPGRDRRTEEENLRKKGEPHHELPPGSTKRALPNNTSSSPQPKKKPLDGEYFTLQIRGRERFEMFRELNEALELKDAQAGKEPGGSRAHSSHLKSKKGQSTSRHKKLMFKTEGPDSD
Chain of Tumour suppressor p53/oncoprotein Mdm2 (Q00987 whole entry): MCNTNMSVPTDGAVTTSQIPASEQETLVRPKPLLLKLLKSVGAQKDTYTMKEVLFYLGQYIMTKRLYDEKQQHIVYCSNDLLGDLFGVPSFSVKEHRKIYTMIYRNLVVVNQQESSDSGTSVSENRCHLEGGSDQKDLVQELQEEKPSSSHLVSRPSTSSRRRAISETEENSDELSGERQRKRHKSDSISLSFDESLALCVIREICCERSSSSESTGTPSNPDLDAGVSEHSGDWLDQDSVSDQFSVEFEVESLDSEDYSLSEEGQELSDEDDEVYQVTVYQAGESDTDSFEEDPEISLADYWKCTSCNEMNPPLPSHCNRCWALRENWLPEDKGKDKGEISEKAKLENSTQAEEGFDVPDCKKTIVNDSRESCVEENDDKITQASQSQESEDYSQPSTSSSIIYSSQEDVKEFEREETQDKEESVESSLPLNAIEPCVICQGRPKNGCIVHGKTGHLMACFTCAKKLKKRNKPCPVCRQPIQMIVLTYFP

## COC(=O)C(c1ccc(Cl)cc1)N1C(=O)c2ccc(NCc3ccc(Br)cc3)cc2NC(=S)C1c1ccc(Cl)cc1 (configuration not stated)
[1]
  pKi: < 4.00
[2]
  pIC50: 4.86
[3]
  pIC50: 4.83

## COC(=O)C(c1ccc(Cl)cc1)N1C(=O)c2ccccc2NC(=O)C1c1ccc(Cl)cc1 (configuration not stated)
[1]
  pKi: 4.97
[2]
  pIC50: 5.25
[3]
  pIC50: 4.86

## COC(=O)C(c1ccc(Cl)cc1)N1C(=O)c2ccccc2NC(=S)C1c1ccc(Cl)cc1 (configuration not stated)
[1]
  pKi: 6.28
[2]
  pIC50: 5.18
[3]
  pIC50: 4.86

## CCCNc1ccc2c(c1)NC(=S)C(c1ccc(Cl)cc1)N(C(C(=O)OC)c1ccc(Cl)cc1)C2=O (configuration not stated)
[1]
  pKi: 5.99
[2]
  pIC50: 4.91
[3]
  pIC50: 4.04

## COC(=O)C(c1ccc(Cl)cc1)N1C(=O)c2ccc(NCc3ccccc3)cc2NC(=S)C1c1ccc(Cl)cc1 (configuration not stated)
[1]
  pKi: 5.65
[2]
  pIC50: 4.75
[3]
  pIC50: < 4.00

## COC(=O)C(c1ccc(Cl)cc1)N1C(=O)c2ccc(NCc3ccc(Cl)cc3)cc2NC(=S)C1c1ccc(Cl)cc1 (configuration not stated)
[1]
  pKi: < 4.00
[2]
  pIC50: 4.88
[3]
  pIC50: 4.68

## COC(=O)C(c1ccc(Cl)cc1)N1C(=O)c2ccc(NCC(C)(C)C)cc2NC(=S)C1c1ccc(Cl)cc1 (configuration not stated)
[1]
  pKi: < 4.00
[2]
  pIC50: 5.66
[3]
  pIC50: 4.75

## COC(=O)C(c1ccc(Cl)cc1)N1C(=O)c2ccc(NCC(C)C)cc2NC(=S)C1c1ccc(Cl)cc1 (configuration not stated)
[1]
  pKi: 6.49
[2]
  pIC50: 4.80
[3]
  pIC50: < 4.00

## CCCCCNc1ccc2c(c1)NC(=S)C(c1ccc(Cl)cc1)N(C(C(=O)OC)c1ccc(Cl)cc1)C2=O (configuration not stated)
[1]
  pKi: 4.82
[2]
  pIC50: 4.68
[3]
  pIC50: < 4.00

## CCCCNc1ccc2c(c1)NC(=S)C(c1ccc(Cl)cc1)N(C(C(=O)OC)c1ccc(Cl)cc1)C2=O (configuration not stated)
[1]
  pKi: 4.30
[2]
  pIC50: 4.56
[3]
  pIC50: < 4.00

## COC(=O)C(c1ccc(Cl)cc1)N1C(=O)c2ccc(NCC3CC3)cc2NC(=S)C1c1ccc(Cl)cc1 (configuration not stated)
[1]
  pKi: 5.46
[2]
  pIC50: 4.72
[3]
  pIC50: < 4.00

## COC(=O)C(c1ccc(Cl)cc1)N1C(=O)c2ccc(NCc3ccc(C(F)(F)F)cc3)cc2NC(=S)C1c1ccc(Cl)cc1 (configuration not stated)
[1]
  pKi: 5.27
[2]
  pIC50: 5.54
[3]
  pIC50: 5.97
[4]
  Ratio IC50: 23

## COC(=O)C(c1ccc(Cl)cc1)N1C(=O)c2ccc(NCC3CCCCC3)cc2NC(=S)C1c1ccc(Cl)cc1 (configuration not stated)
[1]
  pKi: < 4.00
[2]
  pIC50: 4.14
[3]
  pIC50: < 4.00

## COC(=O)C(c1ccc(Cl)cc1)N1C(=O)c2ccc(NCc3ccc4ccccc4c3)cc2NC(=S)C1c1ccc(Cl)cc1 (configuration not stated)
[1]
  pKi: < 4.00
[2]
  pIC50: 4.04
[3]
  pIC50: < 4.00

## COC(=O)C(c1ccc(Cl)cc1)N1C(=O)c2ccc(NCc3ccc(OC)cc3)cc2NC(=S)C1c1ccc(Cl)cc1 (configuration not stated)
[1]
  pKi: < 4.00
[2]
  pIC50: 4.05
[3]
  pIC50: < 4.00

## COC(=O)C(c1ccc(Cl)cc1)N1C(=O)c2ccc(NCc3ccsc3)cc2NC(=S)C1c1ccc(Cl)cc1 (configuration not stated)
[1]
  pKi: < 4.00
[2]
  pIC50: 5.47
[3]
  pIC50: < 4.00

## COC(=O)C(c1ccc(Cl)cc1)N1C(=O)c2ccc(NCc3ccc(F)cc3)cc2NC(=S)C1c1ccc(Cl)cc1 (configuration not stated)
[1]
  pKi: 5.77
[2]
  pIC50: 5.01
[3]
  pIC50: 4.51

## COC(=O)C(c1ccc(Cl)cc1)N1C(=O)c2ccc(NCc3ccco3)cc2NC(=S)C1c1ccc(Cl)cc1 (configuration not stated)
[1]
  pKi: 4.37
[2]
  pIC50: 4.95
[3]
  pIC50: 4.31

## COc1ccc(C2=N[C@@H](c3ccc(Cl)cc3)[C@@H](c3ccc(Cl)cc3)N2C(=O)N2CCNC(=O)C2)c(OC(C)C)c1 [NUTLIN-3]
[2]
  pIC50: 4.26
[3]
  pIC50: 4.61
